ChEMBL document CHEMBL4513216, “Probing the Open Global Health Chemical Diversity Library for Multistage-Active Starting Points for Next-Generation Antimalarials” (ACS Infect Dis, 2020)

Assay: Toxicity liver stage against HepG2, at 10uM
Type: cell-based
Parameters: test concentration 10 uM, cell line HepG2-A16-CD81EGFP
Conditions: human, HepG2-A16-CD81EGFP cells; read-out: INHIBITION
How it was run: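 Uninfected HepG2-A16-CD81EGFP cells, 3 × 10^3 per well, 1536-well, plated on prespotted compound at 10 μM final, parasite-free screening media added to match infected plates; puromycin 10 μM positive, DMSO 0.5% negative; run in parallel with 48 h PbLuc assay at 37 °C, 5% CO2; viability by CellTiter-Glo luminescence, normalized to controls.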

CC(Cc1ccco1)NC(=O)Nc1ccc(S(C)(=O)=O)nc1 (stereo unspecified)
cytotoxicity at 10 µM: 3.95%

Cc1ccc(S(=O)(=O)NC[C@H]2OC[C@@H](NCc3ccccn3)[C@@H]2O)cc1
cytotoxicity at 10 µM: -52.5%

Nc1ncncc1-c1noc([C@@H]2CCCN2CCCc2ccccc2)n1
cytotoxicity at 10 µM: 1.58%

COc1c[nH]c(C(=O)N2CCN(c3cccc(Cl)c3)CC2)cc1=O
cytotoxicity at 10 µM: -1%

O=c1cc2c(nn1CN1CCN(c3ccccc3)CC1)CCCC2
cytotoxicity at 10 µM: -9.58%

CCN1CCCC1CNC(=O)Cc1c(C)n[nH]c1-c1ccc(F)cc1 (stereo unspecified)
cytotoxicity at 10 µM: -3.02%

O=C(CSc1nc2c(cnn2CCO)c(=O)[nH]1)NC1CCCCC1
cytotoxicity at 10 µM: -8.07%

O=C(C1CC(F)(F)C1)N1CC[C@H]2OCC[C@@]2(COCC2CC2)C1
cytotoxicity at 10 µM: -3.09%

Cc1ccccc1C(=O)N1C[C@@H]2C[C@@H](C)O[C@@H]2C1
cytotoxicity at 10 µM: 0.995%

Cc1cc(NC(=O)CC2(Cn3cnnn3)CCCCC2)nn1C
cytotoxicity at 10 µM: 10.4%

Cc1cc(C)cc(OCn2ccc(C(=O)O)n2)c1
cytotoxicity at 10 µM: 6.06%

O=C(c1n[nH]cc1Cl)N1CCOCC1
cytotoxicity at 10 µM: 9.02%

CCn1nc(C)c2nc(C)nc(NCCCn3cccn3)c21
cytotoxicity at 10 µM: 2.38%

CCn1ccc(NC(=O)CCc2c(C)noc2C)n1
cytotoxicity at 10 µM: 7.16%

CC(CN(C)C)Nc1nc(O)cc(Cc2ccccc2F)n1 (stereo unspecified)
cytotoxicity at 10 µM: 13.2%

O[C@@H]1C[C@H]2CN(Cc3ccsc3)[C@@H](Cc3ccccc3)CN2C1
cytotoxicity at 10 µM: -2.13%

CCC1c2ccc(C)n2CCN1C(=O)Cn1cnc2sc(C)cc2c1=O (stereo unspecified)
cytotoxicity at 10 µM: 6.09%

CN(C)Cc1cnc(C2CN(C(=O)c3ccccc3Cl)CCO2)[nH]1 (stereo unspecified)
cytotoxicity at 10 µM: 1.07%

Cc1cc(O)cc(C2CCCN2C(=O)c2ccncc2)n1 (stereo unspecified)
cytotoxicity at 10 µM: 8.16%

Fc1ccc(Oc2nccnc2C2CCN(C3CCOCC3)CC2)cc1
cytotoxicity at 10 µM: -2.5%

COc1cc(C2Nc3cc(Cl)ccc3C3=NCCN32)cc(OC)c1OC (stereo unspecified)
cytotoxicity at 10 µM: -24.8%

CCC(=O)N1CCC(c2nc(O)c3c(n2)CN(C2CCCCC2)CC3)C1 (stereo unspecified)
cytotoxicity at 10 µM: -15.7%

CCn1cc(CN2CCC(O)(Cn3ccc4ncccc43)CC2)cn1
cytotoxicity at 10 µM: -16.3%

CC(=O)N1CCC(C(=O)c2cc(C)cnc2N)CC1
cytotoxicity at 10 µM: -0.0531%

O=C(c1ccc(Cl)cc1)N1CC2(CCNC2)OCc2ccccc21 (stereo unspecified)
cytotoxicity at 10 µM: 9.9%

O=C(c1cc(Cl)c[nH]1)N(CCCO)Cc1cccnc1
cytotoxicity at 10 µM: 7.48%

O=C(c1ccc(-c2cccs2)cc1F)N1CCN(CCO)CC1
cytotoxicity at 10 µM: -47.3%

CC(=O)Nc1nc(COc2nc(C)no2)cs1
cytotoxicity at 10 µM: -16.6%

CCCn1ccnc1SCC(=O)NC(Cc1ccccc1)C(C)=O (stereo unspecified)
cytotoxicity at 10 µM: -9.58%

O=S(=O)(NCCCn1cccn1)c1ccc2c(c1)CCC2
cytotoxicity at 10 µM: -4.59%

CN(Cc1ccco1)C(=O)CN1C(=O)c2cc(Cl)c(Cl)cc2C1=O
cytotoxicity at 10 µM: 1.11%

COCc1noc(Cn2c(C3CC3)nc3ccccc32)n1
cytotoxicity at 10 µM: 13.2%

N#CC1(NC(=O)COC(=O)Cc2cc(Cl)c3c(c2)OCCO3)CCCC1
cytotoxicity at 10 µM: 0.935%

CCc1nsc(N2CCCN(CC(=O)N(C)C3CC3)CC2)n1
cytotoxicity at 10 µM: -9.43%

O=C(NCCNS(=O)(=O)c1cccc(Cl)c1)C1CCCO1 (stereo unspecified)
cytotoxicity at 10 µM: 11.5%

CCc1ccc(C(COC)NC(=O)c2ccc(C(N)=O)cc2)o1 (stereo unspecified)
cytotoxicity at 10 µM: -2.65%

Cc1cc(C(=O)NCC2(N(C)C)CCCC2)c(C)n1-c1cccnc1
cytotoxicity at 10 µM: -8.41%

Cc1ncsc1C(=O)NC1CCN(c2ncccc2C#N)CC1
cytotoxicity at 10 µM: 2.68%

CCc1ccc(C(C)NC(=O)CCc2nc(-c3nnc[nH]3)no2)cc1 (stereo unspecified)
cytotoxicity at 10 µM: -1.98%

CC(C)c1nccn1C1CCCN(C(=O)c2ccc(=O)n(C)n2)C1 (stereo unspecified)
cytotoxicity at 10 µM: 7.8%

COC(=O)N1CCN(Cc2ccccc2C(C)(C)C#N)CC1
cytotoxicity at 10 µM: -3.53%

CN(Cc1nnc(C2CC2)n1C)C1CCN(CCS(C)(=O)=O)C1 (stereo unspecified)
cytotoxicity at 10 µM: 0.918%

CC(NC(=O)Cn1ccnc1)c1ccc(OCC2CC2)c(F)c1 (stereo unspecified)
cytotoxicity at 10 µM: 0.99%

Cc1cc(C(=O)N2CCCN(Cc3cnn(C(C)C)c3)CC2)no1
cytotoxicity at 10 µM: 0.243%

FC(F)(F)Sc1ccc(NCc2nnc(C3CC3)o2)cc1
cytotoxicity at 10 µM: 5.69%

COCCCn1ccc(NCc2cnc(C(C)(C)C)s2)n1
cytotoxicity at 10 µM: 5.91%

Cc1cnn(-c2cccc(N3CCCCC3)n2)c1
cytotoxicity at 10 µM: 0.247%

O=C(CCS(=O)(=O)C1CCCC1)NCCc1cccnc1
cytotoxicity at 10 µM: 6.86%

CN(CCN1CCOCC1)S(=O)(=O)CC1CCCC1
cytotoxicity at 10 µM: 10.2%

CC1COCCN1Cc1noc(C(C)(C)C)n1 (stereo unspecified)
cytotoxicity at 10 µM: 5.67%

CN1CCN(c2ccccc2NC(=O)NCC[S+](C)[O-])CC1 (stereo unspecified)
cytotoxicity at 10 µM: -2.41%

Cc1cccc2c1NC(c1cnc(C3CCC3)s1)NC2=O (stereo unspecified)
cytotoxicity at 10 µM: 5.11%

CO[C@H]1CN(C(=O)OC(C)(C)C)CC1NCc1cc[nH]c1 (stereo partly specified)
cytotoxicity at 10 µM: -46.6%

COCCOCCCNC(=O)c1cc(Cl)cc2cccnc12
cytotoxicity at 10 µM: 32.6%

CC(C)CC(c1nc(-c2cnn(C)c2)no1)N1CCCCC1=O (stereo unspecified)
cytotoxicity at 10 µM: -42%

Cc1cccc2c(CCNS(=O)(=O)C3CCOC3)c[nH]c12 (stereo unspecified)
cytotoxicity at 10 µM: 12.7%

Fc1cccc(CCN(c2ccc3nnnn3n2)C2CC2)c1
cytotoxicity at 10 µM: 4.21%

CC(c1ccccc1F)N1CCN(C(=O)Cc2ccncc2)CC1 (stereo unspecified)
cytotoxicity at 10 µM: -2.94%

Cc1cc(CN2CCCC(C)(CO)C2)ccc1F (stereo unspecified)
cytotoxicity at 10 µM: -20.4%

CC(C)N(C)Cc1cnc2n1CCN(C(=O)c1cccs1)C2
cytotoxicity at 10 µM: -74.2%

O=C(NCc1ccccc1)N1CCn2c(Cn3cccn3)cnc2C1
cytotoxicity at 10 µM: -71%

CN(C)C(=O)N1CCC2(CC1)C(c1cnn(C)c1)CC(=O)N2C (stereo unspecified)
cytotoxicity at 10 µM: -78.2%

Cc1occc1C(=O)N1CCn2c(COCC3CC3)cnc2C1C (stereo unspecified)
cytotoxicity at 10 µM: 7.02%

CC1c2ncc(COCC3CC3)n2CCN1C(=O)c1ccnn1C (stereo unspecified)
cytotoxicity at 10 µM: 4.68%

Cn1cc(-c2nnn3c2COC(CNCc2ccncc2)C3)cn1 (stereo unspecified)
cytotoxicity at 10 µM: 0.887%

c1ccc(OC[C@H]2CCC[C@]23CN(Cc2nccs2)CCO3)nc1
cytotoxicity at 10 µM: 3.34%

Cc1nc(CN(C)CC2CCCN(CCc3ccc(Cl)cc3)C2)n(C)n1 (stereo unspecified)
cytotoxicity at 10 µM: 4.44%

C1CCC(c2nc3c(c(N4CCN5CCCC5C4)n2)CCNCC3)C1 (stereo unspecified)
cytotoxicity at 10 µM: -1.1%

CN(C)C(=O)c1ccc(C2CCCN2C(=O)c2ccccc2N(C)C)s1 (stereo unspecified)
cytotoxicity at 10 µM: 18.5%

Cc1cccc(C(=O)N2CCCCC2c2nc3cc(F)ccc3[nH]2)n1 (stereo unspecified)
cytotoxicity at 10 µM: -1.99%

CCc1cnc(NCc2nc(COC)no2)nc1
cytotoxicity at 10 µM: 7.36%

COc1ccccc1OC1CN(c2ccncc2)C1
cytotoxicity at 10 µM: -2.76%

Cc1nccc(N[C@H]2CN(CCS(C)(=O)=O)C[C@@H]2C2CC2)n1
cytotoxicity at 10 µM: 0.34%

O=C(Cc1ccc2c(c1)OCO2)N1CCN(c2ccccc2Cl)C(=O)C1
cytotoxicity at 10 µM: -0.874%

Cc1nc2c(c(N3CCC(CN4CCCC4=O)CC3)n1)CCNCC2
cytotoxicity at 10 µM: 8.64%

O=C1NCC(CN2CCc3onc(-c4ccc(C(F)(F)F)cc4)c3C2)O1 (stereo unspecified)
cytotoxicity at 10 µM: 2.02%

CCn1c(N)nc2cc(C(=O)NCCc3ccccc3F)cnc21
cytotoxicity at 10 µM: -1.83%

CCN1CCN(C(=O)CCC2CCN(C(C)CCC(=O)OC)CC2)CC1 (stereo unspecified)
cytotoxicity at 10 µM: 0.9%

COCc1nnc(C(=O)N2CCC(N3CCCCC3)CC2)o1
cytotoxicity at 10 µM: 10.2%

O[C@@H]1CN(c2nc3ccccc3o2)CC[C@H]1c1ccc2c(c1)OCO2
cytotoxicity at 10 µM: 5.36%

CC(=O)N[C@@H]1CN(Cc2nc3ccccc3[nH]2)C[C@H]1c1ccc(C)o1
cytotoxicity at 10 µM: 2.75%

CN(C)CC1(O)CCN(C(=O)Cc2ccc(Cl)c(Cl)c2)C1 (stereo unspecified)
cytotoxicity at 10 µM: -4%

Cc1cc(C(=O)N2CCC(n3cc(CO)nn3)CC2)ccc1F
cytotoxicity at 10 µM: -4.73%

COC(=O)c1cccc(S(=O)(=O)NC(=O)COC2CCCCC2)c1
cytotoxicity at 10 µM: -10.1%

Cc1nc(C)n(CC2CCCN(Cc3cccc4c3OCCO4)C2)n1 (stereo unspecified)
cytotoxicity at 10 µM: -5.23%

Cc1ccc(C)c(NS(=O)(=O)c2cc3c(c(C(=O)O)c2)OCCO3)c1
cytotoxicity at 10 µM: -0.882%

N#Cc1cccc(NC(=O)CCn2nc(-c3cccs3)oc2=O)c1
cytotoxicity at 10 µM: -2%

Cc1cnn(CC2CCCCN2C(=O)c2ccccc2-n2cccn2)c1 (stereo unspecified)
cytotoxicity at 10 µM: -8.4%

Cc1cnn(CC2CCCCN2C(=O)c2ccc3[nH]c(=O)[nH]c3c2)c1 (stereo unspecified)
cytotoxicity at 10 µM: 5.8%

CC(NC(=O)CNCCn1cccn1)c1ccc2c(c1)CCCC2 (stereo unspecified)
cytotoxicity at 10 µM: -11.4%

FC(F)(F)COCCN1CCN(c2ccc3nncn3n2)CC1
cytotoxicity at 10 µM: -7.77%

O=C(NCc1cc[nH]n1)N1CCN(c2ccccc2Cl)CC1
cytotoxicity at 10 µM: -2.82%

COc1ccc(C(=O)N(Cc2cnn(C)c2)C(C)C)cc1Br
cytotoxicity at 10 µM: -9.02%

c1cnnc(N2CCCC2CNCc2ccsc2)c1 (stereo unspecified)
cytotoxicity at 10 µM: -8.9%

Cc1ccc(C)c(OC2CCN(C(=O)c3ccc(C)[nH]c3=O)CC2)c1
cytotoxicity at 10 µM: 2.87%

Cc1cccc(-c2noc(CN3CCCC(Cn4cncn4)C3)n2)c1 (stereo unspecified)
cytotoxicity at 10 µM: -3.51%

COc1ccc(C(=O)N2CCCCC2Cn2cccn2)c(F)c1 (stereo unspecified)
cytotoxicity at 10 µM: -5.38%

CC(C)N1CCC(CNCc2c[nH]nc2C(C)(C)C)C1 (stereo unspecified)
cytotoxicity at 10 µM: -2.16%

O=C(c1cnc(C2CC2)s1)N1CCCC(n2cccn2)C1 (stereo unspecified)
cytotoxicity at 10 µM: -13.9%

CCc1nc(CNC(C)Cn2cccn2)cs1 (stereo unspecified)
cytotoxicity at 10 µM: -4.67%

CC(C)N(C(=O)Cn1c(-c2ccco2)cc2cccnc21)C(C)C
cytotoxicity at 10 µM: -4.32%

Cc1ccc(OCCCSC2=NCCN2)cc1
cytotoxicity at 10 µM: -9.66%

CCCC(N)CNS(=O)(=O)Cc1cccc(C#N)c1 (stereo unspecified)
cytotoxicity at 10 µM: 6.13%

COc1ccc([C@@H]2CN(Cc3ccncc3)C[C@H]2c2cc[nH]n2)cc1
cytotoxicity at 10 µM: -4.96%

Cc1ccc(CN2CCOC3(CCN(C(=O)C4CCOC4)CC3)C2)cc1 (stereo unspecified)
cytotoxicity at 10 µM: 0.933%

CN(C)C(=O)NC1COC2(CCN(Cc3ccc(Cl)c(F)c3)CC2)C1 (stereo unspecified)
cytotoxicity at 10 µM: -76.4%

COCCNC(=O)[C@@]12CCO[C@@H]1CCN(Cc1c(C)noc1C)C2
cytotoxicity at 10 µM: -2.45%

Cc1ccc(C(=O)N2CCn3c(COCC4CC4)cnc3C2C)nc1 (stereo unspecified)
cytotoxicity at 10 µM: 3.58%

CN(C)C(=O)[C@@H]1CC[C@@H]2[C@@H](CCN2Cc2ccccn2)O1
cytotoxicity at 10 µM: -3.55%

CSc1ccc(C(=O)N2C[C@@H]3CC[C@H]2CN(Cc2ccccc2)C3)cc1
cytotoxicity at 10 µM: -5.49%

C=c1nc(NC)sc1=C1NC(c2c(C)ncc3c2CCNC3)=NO1
cytotoxicity at 10 µM: 1.67%
